Screens: PubChem, The Scripps Research Institute Molecular Screening Center
Rows were chosen to be rich in hits. Some 2.9% of all compounds tested hit in one or more screens of this group.
PAD4 FP inh = inhibitors of human PAD4; inhibition, % at 6.36 µM; recombinant PAD4, RCA probe fluorescence polarization; AID 485272; hit rate 0.41% among 330,000;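 active means percent inhibition above a cutoff equal to the mean of all tested compounds plus 3 SD, cut at about 15% in these data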;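 further: 0% = PAD4 with RCA probe and DMSO and 100% = probe without PAD4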
mABHD4 FP = ABHD4 (mouse) inhibition, primary FP screen. purified mABHD4, FP-Rh probe fluorescence polarization. Q8VD66. hit rate 0.54% among 370,000. inhibition, % at 8.92 µM;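 active means inhibition exceeding the mean over every tested compound plus 3 SD, cut at about 30% in these data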;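 further: 0% = plate median of compound wells and 100% = S159A mutant with DMSO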
Target sequence (Q8VD66 whole entry, looked up): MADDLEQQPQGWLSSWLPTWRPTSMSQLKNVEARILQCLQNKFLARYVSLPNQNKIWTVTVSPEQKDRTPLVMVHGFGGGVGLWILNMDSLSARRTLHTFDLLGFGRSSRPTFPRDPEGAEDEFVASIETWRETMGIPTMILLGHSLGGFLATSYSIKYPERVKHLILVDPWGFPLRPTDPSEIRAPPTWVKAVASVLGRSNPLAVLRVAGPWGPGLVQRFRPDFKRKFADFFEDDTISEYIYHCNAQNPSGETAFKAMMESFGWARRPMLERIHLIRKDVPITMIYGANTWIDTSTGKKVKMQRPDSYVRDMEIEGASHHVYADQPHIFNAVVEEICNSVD
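System: mouse ABHD4 enzyme, wild type / Medium: HEPES pH 7.0, NaCl, Pluronic buffer / Reagent: FP-Rh activity-based fluorescent probe / Control set: S159A mutant high control, sample median low control / Detection: fluorescence polarization with parallel and perpendicular emission, 525/598 nm / Schedule: 45 min + 60 min at 25 °C / Compound dosing: 8.92 µM, single dose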
SIAE inh = inhibitors of human sialic acid acetylesterase SIAE | Q9HAT2 | SIAE FP-Rh probe binding, fluorescence polarization | inhibition, % at 9.66 µM | hit rate 0.69% among 370,000 | AID 1053197;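 active means inhibition above a cutoff: mean of compounds within the control limits plus 3 SD of those, cut at about 17% in these data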;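 further: 0% = plate median of compound wells and 100% = probe without SIAE protein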
TCR CD3 inh = inhibitors of human TCR-CD3 interaction; TAMRA-labeled TCR probe fluorescence, biochemical; inhibition, % at 9.4 µM; hit rate 0.37% among 360,000; AID 651800; in the data active means inhibition above about 19%;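 further: recombinant mutant TCR 2C K166C tagged with TAMRA read by polarization; 0% = receptor in buffer alone and 100% = receptor with positive control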
HTRA1 inhibitor = blocks human HTRA1 serine peptidase; recombinant HTRA1, FP-rhodamine activity-based probe, fluorescence polarization; inhibition, % at 5.96 µM; Q92743; hit rate 0.5% among 340,000; AID 504803; in the data active means inhibition above about 36%;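 further: 0% = enzyme with DMSO and 100% = wells lacking enzyme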
PRMT1 inh = PRMT1 (human) inhibition, primary screen | recombinant PRMT1, activity-based probe fluorescence polarization | inhibition, % at 2.79 µM | hit rate 1.3% among 370,000;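 active means inhibition above about 21% made by adding two undisclosed values, limit read from the data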
Target sequence (Q99873 whole entry, looked up): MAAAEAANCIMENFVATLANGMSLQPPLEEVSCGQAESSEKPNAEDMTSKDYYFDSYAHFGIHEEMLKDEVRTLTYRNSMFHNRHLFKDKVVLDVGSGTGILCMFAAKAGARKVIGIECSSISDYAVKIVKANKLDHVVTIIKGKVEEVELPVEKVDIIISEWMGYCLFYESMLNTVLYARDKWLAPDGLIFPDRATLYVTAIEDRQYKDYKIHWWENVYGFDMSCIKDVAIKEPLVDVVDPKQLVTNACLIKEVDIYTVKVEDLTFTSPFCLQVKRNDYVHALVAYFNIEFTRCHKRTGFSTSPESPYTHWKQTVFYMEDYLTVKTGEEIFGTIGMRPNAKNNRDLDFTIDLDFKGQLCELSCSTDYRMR
ABHD4 confirm = confirmation of mouse ABHD4 inhibitors; shares compounds with mABHD4 FP; purified mABHD4, FP-Rh probe fluorescence polarization; inhibition, % at 8.92 µM; hit rate 55% among 1,800; AID 720658;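 active means mean inhibition across replicates above the hit cutoff set in the primary screen, cut at about 30% in these data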;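 further: 0% = wild-type ABHD4 with DMSO and 100% = catalytically dead S159A mutant with DMSO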
Numbers without * were called inactive; . = no result shown.

SMILES	PAD4 FP inh	mABHD4 FP	SIAE inh	TCR CD3 inh	HTRA1 inhibitor	PRMT1 inh	ABHD4 confirm
CCC/C=N/Nc1nc2ccccc2s1	-1.7	50.3*	7.1	-8.8	27.6	6.6	17.0
CC(C)=C1C(=O)NN(c2ccc(C)c(Cl)c2)C1=O	1.5	36.9*	11.6	3.7	34.2	16.0	21.0
CN(C)CCOC(=O)COc1ccc(Cl)cc1	-1.2	62.3*	3.7	5.0	7.8	-4.0	-4.3
Cc1cc(N/N=C/c2cccc(F)c2)nc(NCc2ccccc2)n1	5.8	38.5*	-3.6	9.5	-24.8	-2.8	38.6*
Cc1cccc(N=Cc2cc3c(cc2[N+](=O)[O-])OCO3)c1	2.6	41.2*	12.4	2.0	39.6*	17.3	26.3
CN(C(=O)c1cccc(NC(=O)Cc2ccc(NC(=O)C3CCN(C(=O)CCc4ccccc4)CC3)cc2)c1)C1CCCC1	.	-3.8	-7.8	5.8	.	-8.6	.
OC1C2(Cc3ccccc3)CN3CCN(C2)CC1(Cc1ccccc1)C3 (centres undefined)	1.7	-8.2	-2.4	0.0	7.3	-0.8	.
COC(=O)c1cccc(OC[C@@H](O)CN2CCC(C(O)(c3ccccc3)c3ccccc3)CC2)c1	.	-2.2	-5.1	.	.	1.3	.
CC(=O)NC(=S)c1c(N)n(Cc2ccccc2)c(=O)n(C)c1=O	4.3	.	.	.	.	.	.
CC(=O)OCCCN1CCC2(CCCCC2)C1=O	.	3.7	-4.9	.	.	0.6	.
CCS(=O)(=O)NCc1ccc2[nH]c3c(c2c1)CCCC3	-15.1	.	.	.	.	.	.
Cc1[nH]c2c(C)cccc2c1CC(=O)O	-3.9	6.5	1.8	0.5	-1.3	6.1	.
Cc1ccccc1C(=O)NN1C(=O)CSC1=S	-25.9	-73.8	-4.1	-21.6	-6.4	6.6	.
CCN(CC(=O)Nc1ccc2c(c1)OCCO2)CC(=O)Nc1ccccc1C(F)(F)F	-1.8	31.6*	5.0	-1.8	3.4	2.8	7.0
COc1cccc(Nc2nc(NCCO)c3ccccc3n2)c1	-7.8	39.1*	10.1	-8.6	4.8	6.4	47.3*
Nc1[nH]n(-c2ccccc2)c(=O)c1N=Nc1ccc2c(c1)OCCO2	2.0	30.4*	8.6	5.9	28.4	-0.8	28.5
COc1cc(/C=N\NC(=O)C2COc3ccccc3O2)cc(OC)c1O (centres undefined)	-1.8	6.3	6.4	2.3	-3.4	0.6	.
CCC(C)Sc1cc(-c2nc3cc(C)ccn3c2NC2CCCCC2)ccc1OC (centres undefined)	-7.0	31.2*	-0.4	-1.0	-0.1	-1.0	67.2*
NC(=O)C1CCN(c2nc(-c3ccc(N)cc3)cs2)CC1	.	7.0	-5.1	.	.	-1.8	.
Fc1ccccc1Nc1n[nH]c(=S)s1	5.0	2.6	6.4	3.2	9.5	7.6	.
Cc1nnc(Nc2ccc(O)cc2)[nH]c1=O	0.6	43.2*	2.3	-5.8	8.9	4.0	24.5
O=C(C=Cc1ccc(O)c(O)c1)NCC(=O)NC(Cc1ccccc1)C(=O)O (centres undefined)	.	9.7	2.3	-0.5	.	2.8	.
Nc1ccc(C(=O)Nc2ccc3c(O)cc(S(=O)(=O)O)cc3c2)cc1	.	35.8*	-15.8	6.6	6.5	7.3	24.5
CCCCOc1ccc(C(=O)NC2CCCCN(C(C)C)C2=O)cc1 (centres undefined)	.	-0.7	1.8	.	.	-0.4	.
Cc1cc([N+](=O)[O-])ccc1N=Nc1c(N)[nH]n(-c2ccccc2)c1=O	-1.2	29.9*	9.0	8.3	3.2	1.4	40.8*
SMILES	PAD4 FP inh	mABHD4 FP	SIAE inh	TCR CD3 inh	HTRA1 inhibitor	PRMT1 inh	ABHD4 confirm
O=C(NNC(=S)NC1CCCCC1)c1sc2ccccc2c1Cl	-1.1	30.9*	12.4	6.4	8.7	-1.2	21.9
CC(C)(C)c1ccc(/C=C2\Oc3cc(OC(=O)N4CCOCC4)ccc3C2=O)cc1	1.6	67.3*	-3.5	1.1	-2.4	3.2	57.1*
C=CCNC(=O)c1ccc(-c2nc(-c3ccccc3)cs2)cc1	2.2	-1.5	-1.4	-5.7	-9.2	2.1	.
OCc1ccc(O)c2ncccc12	-2.3	8.3	14.5	5.2	21.7	3.6	.
CCN=C1SC(C(=O)Nc2cccc(Cl)c2)CC(=O)N1CC (centres undefined)	-7.6	-5.5	-1.4	1.1	-6.5	-10.2	.
CCCCNc1c(-c2ccc(-c3ccc(C(C)=O)cc3)c(OC)c2)nc2cc(C)ccn12	5.5	46.1*	7.9	6.2	-7.1	-4.0	55.5*
CCCN1C(=O)SC(CC(=O)Nc2ccccc2)C1=O (centres undefined)	1.9	5.4	17.0	3.8	3.8	6.0	.
CN(C(=S)NC(=O)C1CC1)c1ccc(O)cc1	-10.7	30.2*	2.9	-0.3	6.4	16.9	-2.4
COCCNC(=O)c1ccc2c(c1)S(=O)(=O)c1cc(Cl)ccc1C2=O	-3.7	10.0	10.0	4.0	3.5	-1.5	.
COc1cc(C=Nc2cccc(C)c2)c(O)c([N+](=O)[O-])c1	-3.9	11.8	6.6	-2.4	10.4	0.0	.
Cc1cccc2cc(/C=N/Nc3ccc(C(=O)O)cc3)c(Cl)nc12	0.1	38.3*	-2.9	12.3	-1.1	5.6	43.6*
Cc1cccc(Cn2cc(COC(=O)Nc3ccc(F)cc3)nn2)c1	.	-3.9	6.0	.	.	-11.4	.
O=C(N1CCc2ccccc2C1)n1cc(C(O)(c2ccccc2)c2ccccc2)nn1	.	85.9*	-10.4	.	.	0.2	69.0*
CC(C)n1cnc2c(NCc3ccccc3)cc(Cc3ccc(F)cc3)cc21	-2.1	30.7*	7.1	3.9	10.6	4.1	21.3
O=C(O)c1[nH]c2ccccc2c1C(c1c(F)cccc1Cl)c1c(C(=O)O)[nH]c2ccccc12	-7.0	42.1*	5.0	9.9	-3.0	1.8	50.0*
C(=N\Nc1nc2ccccc2s1)/c1ccccn1	1.2	37.3*	0.5	-2.5	.	-2.9	39.8*
N#C/C(=C(/O)c1ccc2c(c1)OCO2)c1nc2cc(C(F)(F)F)ccc2s1	5.7	32.8*	1.9	1.0	-1.0	1.7	10.4
O=c1oc2ccccc2nc1/C=C(O)/C=C\c1ccccc1	-8.2	32.8*	3.6	2.8	8.9	13.5	8.7
Cc1cccc(CSc2nnc(-c3ccccn3)n2N)c1	1.6	35.8*	-6.6	4.0	0.1	-1.0	10.8
CC1CCC/C(=N/Nc2nc3ccccc3s2)C1 (centres undefined)	-0.8	37.9*	10.7	3.5	12.7	1.5	5.9
